# Experimental data taken from ChEMBL document CHEMBL1782029, “Synthesis and biological evaluation of N-substituted benzo[c]phenanthrolines and benzo[c]phenanthrolinones as antiproliferative agents” (Eur J Med Chem, 2011).
# The source made the active and inactive calls. No cut-off for these calls is given here.
# Tests used:
# [1] = target: T1, DNA topoisomerase 1 (Homo sapiens) (UniProt P11387); assay: Inhibition of human recombinant topoisomerase 1 assessed as cleavage of 117-mer DNA fragment at 20 to 50 uM using ethidium bromide staining by agarose gel electrophoresis analysis
# T1 sequence (whole entry): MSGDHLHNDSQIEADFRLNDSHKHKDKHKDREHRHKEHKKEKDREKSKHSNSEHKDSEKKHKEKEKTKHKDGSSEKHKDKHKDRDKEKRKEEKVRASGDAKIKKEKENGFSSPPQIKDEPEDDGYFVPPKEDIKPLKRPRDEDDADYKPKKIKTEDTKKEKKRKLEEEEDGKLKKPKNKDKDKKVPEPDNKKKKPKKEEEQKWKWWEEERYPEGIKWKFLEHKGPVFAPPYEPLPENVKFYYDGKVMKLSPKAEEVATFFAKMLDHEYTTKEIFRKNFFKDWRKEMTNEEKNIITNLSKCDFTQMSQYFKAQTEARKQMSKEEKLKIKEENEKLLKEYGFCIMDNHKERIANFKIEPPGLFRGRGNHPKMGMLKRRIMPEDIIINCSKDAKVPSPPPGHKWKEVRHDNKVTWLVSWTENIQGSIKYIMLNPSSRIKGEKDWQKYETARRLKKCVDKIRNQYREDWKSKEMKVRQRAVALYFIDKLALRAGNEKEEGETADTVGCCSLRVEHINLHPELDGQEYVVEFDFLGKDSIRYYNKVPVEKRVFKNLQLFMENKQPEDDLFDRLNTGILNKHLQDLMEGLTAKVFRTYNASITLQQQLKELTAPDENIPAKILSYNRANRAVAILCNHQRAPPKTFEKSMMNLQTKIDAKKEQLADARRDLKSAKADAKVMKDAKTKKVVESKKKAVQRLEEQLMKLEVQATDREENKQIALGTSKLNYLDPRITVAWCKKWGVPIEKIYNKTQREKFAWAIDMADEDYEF
# [2] = system: HT-29; assay: Cytotoxicity against human HT-29 cells after 72 hrs by MTS assay; type: functional, cell-based; conditions: HT-29, 72 h
# [3] = target: T1, DNA topoisomerase 1 (Homo sapiens); assay: Inhibition of camptothecin-induced poisoning effect of human topoisomerase 1 assessed as suppression of CPT-induced 117 bp DNA cleavage by SDS-PAGE analysis
# [4] = target: T1, DNA topoisomerase 1 (Homo sapiens); assay: Inhibition of human recombinant topoisomerase 1-mediated relaxation of supercoiled pUC19 DNA assessed as formation of nicked DNA at 0.2 to 10 uM using ethidium bromide staining by agarose gel electrophoresis
# In short: (§1)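 Supercoiled pUC19 plasmid (130 ng) was incubated with 4 units of human recombinant Top1 at 37 °C for 45 min in relaxation buffer (50 mM Tris pH 7.8, 50 mM KCl, 10 mM MgCl2, 1 mM DTT, 1 mM EDTA, 1 mM ATP) with increasing compound concentrations. Products were resolved on 1% agarose at room temperature, 2 h at 120 V, then stained with ethidium bromide and imaged under UV.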
# [5] = target: DNA topoisomerase 2-alpha (Homo sapiens) (UniProt P11388); assay: Inhibition of human topoisomerase 2 assessed as formation of nicked form of supercoiled pUC19 DNA at 50 uM after 45 mins using ethidium bromide staining by agarose gel analysis
# Sequence of DNA topoisomerase 2-alpha (Homo sapiens) (P11388 whole entry): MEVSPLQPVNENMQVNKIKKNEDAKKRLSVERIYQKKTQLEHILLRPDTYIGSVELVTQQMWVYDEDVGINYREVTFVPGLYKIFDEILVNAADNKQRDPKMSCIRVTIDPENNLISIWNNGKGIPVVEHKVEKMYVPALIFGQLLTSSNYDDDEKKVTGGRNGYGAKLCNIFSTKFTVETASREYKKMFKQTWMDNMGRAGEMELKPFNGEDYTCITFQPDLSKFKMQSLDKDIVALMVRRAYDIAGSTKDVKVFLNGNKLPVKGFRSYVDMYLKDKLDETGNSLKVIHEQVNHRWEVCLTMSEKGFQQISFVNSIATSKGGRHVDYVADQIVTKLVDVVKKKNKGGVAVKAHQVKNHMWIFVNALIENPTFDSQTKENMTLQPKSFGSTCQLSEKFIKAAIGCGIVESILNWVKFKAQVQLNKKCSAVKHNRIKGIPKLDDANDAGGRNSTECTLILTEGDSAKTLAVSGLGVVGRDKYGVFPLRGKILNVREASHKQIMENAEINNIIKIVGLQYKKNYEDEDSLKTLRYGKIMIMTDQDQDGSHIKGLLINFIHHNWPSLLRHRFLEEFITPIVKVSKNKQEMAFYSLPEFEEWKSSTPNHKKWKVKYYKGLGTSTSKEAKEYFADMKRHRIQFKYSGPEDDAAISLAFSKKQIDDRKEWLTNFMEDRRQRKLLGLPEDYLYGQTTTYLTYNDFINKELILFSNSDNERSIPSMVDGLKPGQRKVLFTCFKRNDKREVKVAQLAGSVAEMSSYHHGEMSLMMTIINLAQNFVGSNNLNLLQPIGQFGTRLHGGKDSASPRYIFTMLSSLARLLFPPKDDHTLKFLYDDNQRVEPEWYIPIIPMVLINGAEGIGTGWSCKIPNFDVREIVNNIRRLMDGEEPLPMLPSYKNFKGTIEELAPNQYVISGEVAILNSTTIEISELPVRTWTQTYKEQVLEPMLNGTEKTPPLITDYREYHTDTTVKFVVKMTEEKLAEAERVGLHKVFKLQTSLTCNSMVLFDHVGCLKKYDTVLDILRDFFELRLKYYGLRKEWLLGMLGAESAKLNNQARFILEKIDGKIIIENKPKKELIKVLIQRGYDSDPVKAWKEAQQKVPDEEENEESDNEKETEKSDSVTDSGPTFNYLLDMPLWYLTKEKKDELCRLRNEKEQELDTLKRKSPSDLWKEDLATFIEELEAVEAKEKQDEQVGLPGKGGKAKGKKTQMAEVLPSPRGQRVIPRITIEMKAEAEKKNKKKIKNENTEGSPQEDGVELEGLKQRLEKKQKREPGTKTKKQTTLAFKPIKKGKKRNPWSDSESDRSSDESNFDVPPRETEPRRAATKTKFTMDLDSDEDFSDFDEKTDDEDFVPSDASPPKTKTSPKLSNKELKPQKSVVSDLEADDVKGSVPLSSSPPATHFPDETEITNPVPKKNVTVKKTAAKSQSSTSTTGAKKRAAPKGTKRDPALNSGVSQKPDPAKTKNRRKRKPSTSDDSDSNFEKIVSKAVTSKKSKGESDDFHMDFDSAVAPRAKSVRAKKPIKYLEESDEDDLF
# [6] = target: DNA topoisomerase 2-alpha (Homo sapiens) (UniProt P11388); assay: Inhibition of human topoisomerase 2 assessed as formation of linear form of supercoiled pUC19 DNA at 50 uM after 45 mins using ethidium bromide staining by agarose gel analysis
# [7] = system: Calf thymus DNA; assay: Binding affinity to calf thymus DNA by circular dichroism analysis; type: nucleic-acid assay; conditions: Bos taurus
# [8] = system: Calf thymus DNA; assay: Binding affinity to calf thymus DNA at 20 uM by UV-vis spectrophotometry analysis; type: nucleic-acid assay; conditions: Bos taurus
# [9] = target: T1, DNA topoisomerase 1 (Homo sapiens); assay: Inhibition of human recombinant topoisomerase 1-mediated relaxation of supercoiled pUC19 DNA assessed as formation of nicked DNA at 1 to 50 uM using ethidium bromide staining by agarose gel electrophoresis; in short: as §1
# [10] = target: T1, DNA topoisomerase 1 (Homo sapiens); assay: Inhibition of human recombinant topoisomerase 1 assessed as cleavage of 117-mer DNA fragment at 0.5 to 5 uM using ethidium bromide staining by agarose gel electrophoresis analysis
# [11] = target: DNA topoisomerase 2-alpha (Homo sapiens) (UniProt P11388); conditions: 50 uM
# [12] = target: DNA topoisomerase 2-alpha (Homo sapiens) (UniProt P11388); conditions: 50 uM; remark: listed apart in the source
# [13] = target: T1, DNA topoisomerase 1 (Homo sapiens); assay: Inhibition of human recombinant topoisomerase 1-mediated relaxation of supercoiled pUC19 DNA assessed as formation of nicked DNA at 0.1 to 5 uM using ethidium bromide staining by agarose gel electrophoresis; in short: as §1
# [14] = system: Nucleic Acid; assay: Binding affinity to 265 bp of 3'-end-radio-labelled DNA fragment at 0.5 to 5 uM treated 15 mins before Dnase 1-mediated digestion by footprinting assay; type: nucleic-acid assay
# In short: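 DNase I footprinting. It was equilibrated with compound for 15 min at 37 °C, then digested 3 min with DNase I (0.01 unit/ml) in 20 mM NaCl, 2 mM MgCl2, 2 mM MnCl2, pH 7.3. Samples were lyophilised, denatured at 90 °C and run on an 8% denaturing polyacrylamide gel.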
# [15] = system: HT-29; assay: Cell cycle arrest in human HT-29 cells at G2/M phase at 0.1 to 2.5 uM after 48 hrs using propidium iodide staining by FACS analysis; type: functional, cell-based
# In short: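 Exponentially growing HT-29 colon carcinoma cells (300,000 per well) were plated for 24 h, then exposed to 0.1, 1 or 2.5 µM compound for 48 h. Cells were fixed, stained with propidium iodide and analysed by flow cytometry (FACScan).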
SMILES,inhibition [1],IC50 [2],inhibition [3],inhibition [4],inhibition [5],inhibition [6],Activity [7],Activity [8],Topoisomerase 1 inhibition (active/inactive) [9],inhibition [10],inhibition [11],inhibition [12],Top1 relaxation inhibition (qualitative call) [13],inhibition [14],Activity [15]
CCN(CC)CCCNc1nc2c3cccnc3ccc2c2cc3c(cc12)OCO3,inactive,1830 nM,Dose-dependent effect,Active,inactive,inactive,Active,Active,,,,,,,
CCN(CC)CCn1c(=O)c2cc(OC)c(OC)cc2c2ccc3ncccc3c21,,2630 nM,Dose-dependent effect,,,,Active,Active,Active,inactive,,,,,
COc1cc([C@@H]2c3cc4c(cc3[C@@H](O[C@@H]3O[C@@H]5CO[C@@H](C)O[C@H]5[C@H](O)[C@H]3O)[C@H]3COC(=O)[C@H]23)OCO4)cc(OC)c1O,,,,,,,,,,,Active,Active,,,
COc1cc2c(NCCN(C)C)nc3c4ccncc4ccc3c2cc1OC,inactive,1020 nM,Dose-dependent effect,Active,inactive,inactive,Active,Active,,,,,Active,Active,Active
CN(C)CCCNc1nc2c3cccnc3ccc2c2cc3c(cc12)OCO3,,1730 nM,Dose-dependent effect,,,,Active,Active,Active,inactive,,,,Active,
